ChEMBL document CHEMBL1150198, “DNA as an affinity probe useful in the detection and isolation of biologically active natural products” (J Nat Prod, 1991)
Starred links: 1 amine or outer side, 2 acyl side, 3 side chain; linkers in the order of their positions; H or OH if unused. Positions of bridges follow the written chain, without caps; N, C: chain ends. Non-standard residues stand in square brackets, D forms with d. Residues, ends and D or L forms follow the SMILES beside them. Chains are numbered I, II in the order given. Actinocin(9to1) = Cc1c2oc3c(C)ccc(C(=O)[*:1])c3nc-2c(C(=O)[*:2])c(N)c1=O; NMeV = CN[C@H](C(=O)O)C(C)C; Sar = CNCC(=O)O

Experiments:
Nucleic Acid = assay: Binding affinity to yeast tRNA assessed as reduction in tRNA peak by pre-incubation method; type: nucleic-acid assay; parameters: concentration or dose not given beside the values; conditions: Saccharomyces cerevisiae
Outline: (§1)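 Nucleic acid at 0.1 mg/ml in water; test substance at 1.0 mg/ml in water or MeOH, mixed 1:1 (v/v) and held at ambient temperature for 5–30 min. 40 or 80 µl injected onto a C18 reversed-phase column equilibrated in H2O-MeOH (80:20), 1 ml/min, with 254 nm detection. The free nucleic-acid peak (~1.2 min) was compared with nucleic acid injected alone.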

Calf thymus DNA = assay: Binding affinity to calf thymus DNA assessed as reduction in DNA peak by pre-incubation method; type: nucleic-acid assay; parameters: concentration or dose not given beside the values; conditions: Bos taurus; outline: as §1

Row | Compound | Activity (Nucleic Acid) | Activity (Calf thymus DNA)
1 | COc1cc2c(ccc3c4cc(OC)c(OC)cc4c[n+](C)c23)cc1O | 100% | 100%
2 | C=C1C(=O)O[C@H]2[C@H]1[C@@H](O)[C@H](OC(=O)C=C(C)C)C(C)=C1C[C@H]3O[C@@]3(C)[C@@H]12 | – | 30%
3 | COc1cccc2c1C(=O)c1c(O)c3c(c(O)c1C2=O)C[C@@](O)(C(C)=O)C[C@@H]3O[C@H]1C[C@H](N)[C@H](O)[C@H](C)O1 | – | 100%
4 | C=C1C(=O)O[C@H]2[C@H]1[C@@H](O)[C@H](O)C(C)=C1C[C@H]3O[C@@]3(C)[C@@H]12 | < 30% | 30%
5 | C=C1C(=O)O[C@@H]2C3O[C@]3(C)CC/C=C(\C)CC[C@@H]12 (stereo partly specified) | < 30% | 30%
6 | COc1cccc2c1C(=O)c1c(O)c3c(c(O)c1C2=O)C[C@@](O)(C(=O)CO)C[C@@H]3O[C@H]1C[C@H](N)[C@H](O)[C@H](C)O1 | 100% | 100%
7 | CC[C@]1(O)C[C@H]2CN(CCc3c([nH]c4ccccc34)[C@@](C(=O)OC)(c3cc4c(cc3OC)N(C=O)[C@H]3[C@@](O)(C(=O)OC)[C@H](OC(C)=O)[C@]5(CC)C=CCN6CC[C@]43[C@@H]65)C2)C1 | 100% | > 70%
8 | CC(C)=CC(=O)O[C@@H]1C(C)=C2C(=O)C=C(C)[C@]2(O)[C@H]2OC(=O)C[C@@H]2[C@H]1O | – | 30%
9 | COC(=O)CC1(O)C=CC(=O)C=C1 | < 30% | 30%
10 | CC[n+]1c(-c2ccccc2)c2cc(N)ccc2c2ccc(N)cc21 | 100% | 100%
11 | COc1ccc2c(c1)c1ccnc3ccc(=O)n2c31 | – | 30%
12 | Cc1c2ccncc2c(C)c2c1[nH]c1ccccc12 | 30% | > 70%
13 | BLEOMYCIN | > 70% | < 30%
14 | COc1cc2c(c(OC)c1OC)-c1ccc(OC)c(=O)cc1[C@@H](NC(C)=O)CC2 | < 30% | < 30%
15 | COc1cc2c(c3c1c(=O)c1ccccc1n3C)C=CC(C)(C)O2 | – | < 30%
16 | Nc1c2ccccc2nc2ccccc12 | 100% | > 70%
17 | Cc1c2oc3c(C)ccc(C(=O)N[C@@H]4C(=O)N[C@H](C(C)C)C(=O)N5CCC[C@H]5C(=O)N(C)CC(=O)N(C)[C@@H](C(C)C)C(=O)O[C@@H]4C)c3nc-2c(C(=O)N[C@@H]2C(=O)N[C@H](C(C)C)C(=O)N3CCC[C@H]3C(=O)N(C)CC(=O)N(C)[C@@H](C(C)C)C(=O)O[C@@H]2C)c(N)c1=O (I: T[dV]P[Sar][NMeV] / II: T[dV]P[Sar][NMeV]; ester I:1-I:C, II:1-II:C; linker I:N-II:N via Actinocin(9to1)) | < 30% | 30%
18 | CC[C@]1(O)C[C@@H]2CN(CCc3c([nH]c4ccccc34)[C@@](C(=O)OC)(c3cc4c(cc3OC)N(C)[C@H]3[C@@](O)(C(=O)OC)[C@H](OC(C)=O)[C@]5(CC)C=CCN6CC[C@]43[C@@H]65)C2)C1 | 100% | > 70%
